# Measurements from ChEMBL document CHEMBL4765418, “Discovery of novel quinazolinone derivatives as potential anti-HBV and anti-HCC agents” (Eur J Med Chem, 2020).
# Activity calls are given as the source filed them. The calls are words filed in the database; no cut-off is given here.
# Key:
# [1] = Cytotoxicity against human HepG2 2.2.15 cells assessed as reduction in cell viability measured after 72 hrs by MTT assay; assay type: cell-based
# Summary of the method: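 HepG2 2.2.15 cells (HBV-producing; grown in DMEM with 10% FBS, penicillin/streptomycin and 0.38 mg/mL G418) seeded in 96-well plates and grown 24 h, then treated 72 h with compounds. Viability read by MTT absorbance at 490 nm relative to untreated cells. CC50 is the dose causing 50% cell death.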
# HepG2 [2] = assay: Antiproliferative activity against human HepG2 cells assessed as inhibition of cell proliferation after 72 hrs by MTT assay; assay type: functional, cell-based; conditions: HepG2, 72 h
# Summary of the method: (§1)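 Cells seeded in 96-well plates and grown 24 h to reach exponential growth, then exposed to test compounds in culture medium for 72 h. Viability read by MTT absorbance at 490 nm relative to untreated cells. IC50 is the concentration giving 50% inhibition of proliferation.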
# Hepatitis B virus [3] = assay: Antiviral activity against HBV infected in human HepG2.2.15 cells assessed as inhibition of DNA replication supplemented with fresh medium containing compound every 2 days for 6 days by RT-PCR analysis; assay type: functional, organism-based; conditions: HepG2 2.2.15
# Summary of the method: (§2)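 HepG2 2.2.15 cells (2×10^5/well, 24-well) left 24 h to recover from trypsinization, then given fresh medium with compound (single-point screen at 0.8 μM), renewed every 2 days for 6 days. Intracellular HBV DNA extracted and quantified by real-time PCR. IC50 is the dose giving 50% inhibition of DNA replication, taken from dose–response.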
# Hepatitis B virus [4] = assay: (§3) Antiviral activity against HBV infected in human HepG2.2.15 cells assessed as inhibition of DNA replication at 0.8 uM supplemented with fresh medium containing compound every 2 days for 6 days by RT-PCR analysis relative to control; assay type: functional; conditions: HepG2 2.2.15, 144 h, time 6 day; summary of the method: as §2
# [5] = Selectivity index, ratio of CC50 for human HepG2 2.2.15 cells to IC50 for antiviral activity against HBV infected in human HepG2.2.15 cells assessed as inhibition of DNA replication; assay type: toxicity, cell-based; conditions: read-out: Ratio CC50/IC50
# Hepatitis B virus [6] = assay: as §3, with “against lamivudine and entecavir-resistant” for “against”, “HBV harboring rtL180 M/rtM204V/rtT184L mutant” for “HBV”; assay type: functional; conditions: HepG2 2.2.15, 144 h, time 6 day
# Hepatitis B virus [7] = assay: Antiviral activity against HBV infected in human HepG2.2.15 cells assessed as inhibition of HBsAg production supplemented with fresh medium containing compound every 3 days for 6 days by EIA relative to control; assay type: functional, HepG2 2.2.15; conditions: time 6 day
# HepG2 [8] = assay: Induction of apoptosis in human HepG2 cells assessed as necrotic cells at 20 uM after 48 hrs by Annexin-V FITC/propidium iodide staining based fluorescence microscopic analysis (reference value: 0.14%); assay type: functional
# HepG2 [9] = assay: Induction of apoptosis in human HepG2 cells assessed as viable cells at 20 uM after 48 hrs by Annexin-V FITC/propidium iodide staining based fluorescence microscopic analysis (reference value: 97.07%); assay type: functional; conditions: read-out: Activity
# HepG2 [10] = assay: Induction of apoptosis in human HepG2 cells assessed as late apoptotic cells at 20 uM after 48 hrs by Annexin-V FITC/propidium iodide staining based fluorescence microscopic analysis (reference value: 1.11%); assay type: functional
# HepG2 [11] = assay: Induction of apoptosis in human HepG2 cells assessed as nuclear fragmentation at 5 to 20 uM after 48 hrs by Hoechst 33342 staining based fluorescence microscopic analysis; assay type: functional, cell-based; conditions: dose 5-20 µM
# Summary of the method: (§4)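 HepG2 cells (5×10^4/well, six-well) exposed to 5, 10 or 20 μM for 48 h, washed with PBS, fixed in 4% paraformaldehyde 30 min, stained with Hoechst 33342 (20 μg/mL) 15 min at room temperature in the dark. Nuclear fragmentation and chromatin condensation scored by fluorescence microscopy.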
# HepG2 [12] = assay: Induction of apoptosis in human HepG2 cells assessed as down regulation of Bcl-2 expression measured after 48 hrs by Western blot analysis; assay type: functional, cell-based
# Summary of the method: (§5)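 HepG2 cells treated 5, 10 or 20 μM for 48 h, lysed; 40 μg protein/lane resolved by SDS-PAGE, transferred to PVDF, blocked in 5% nonfat milk, probed overnight at 4 °C with mouse anti-Bad, Bax, Bcl-2 or Bcl-xl, then secondary antibody 2 h. ECL detection; band densities expressed relative to GAPDH.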
# HepG2 [13] = assay: Induction of apoptosis in human HepG2 cells assessed as viable cells at 10 uM after 48 hrs by Annexin-V FITC/propidium iodide staining based fluorescence microscopic analysis (reference value: 97.07%); assay type: functional; conditions: read-out: Activity
# HepG2 [14] = assay: Induction of apoptosis in human HepG2 cells assessed as early apoptotic cells at 20 uM after 48 hrs by Annexin-V FITC/propidium iodide staining based fluorescence microscopic analysis (reference value: 1.68%); assay type: functional
# HepG2 [15] = assay: Induction of apoptosis in human HepG2 cells assessed as viable cells at 5 uM after 48 hrs by Annexin-V FITC/propidium iodide staining based flow cytometric analysis (reference value: 97.07%); conditions: HepG2, 48 h
# Huh-7 = assay: Antiproliferative activity against human Huh-7 cells assessed as inhibition of cell proliferation after 72 hrs by MTT assay; assay type: functional, cell-based; conditions: Huh-7, 72 h; summary of the method: as §1
# HepG2 [16] = assay: Induction of apoptosis in human HepG2 cells assessed as up regulation of Bad expression measured after 48 hrs by Western blot analysis; assay type: functional, cell-based; summary of the method: as §5
# HepG2 [17] = assay: Induction of apoptosis in human HepG2 cells assessed as necrotic cells at 10 uM after 48 hrs by Annexin-V FITC/propidium iodide staining based fluorescence microscopic analysis (reference value: 0.14%); assay type: functional
# SK-HEP1 = assay: Antiproliferative activity against human SK-HEP1 cells assessed as inhibition of cell proliferation after 72 hrs by MTT assay; assay type: functional, cell-based; conditions: SK-HEP1, 72 h; summary of the method: as §1
# HepG2 [18] = assay: Induction of apoptosis in human HepG2 cells assessed as late apoptotic cells at 10 uM after 48 hrs by Annexin-V FITC/propidium iodide staining based fluorescence microscopic analysis (reference value: 1.11%); assay type: functional
# HepG2 [19] = assay: Induction of apoptosis in human HepG2 cells assessed as up regulation of Bax expression measured after 48 hrs by Western blot analysis; assay type: functional, cell-based; summary of the method: as §5
# HepG2 [20] = assay: Induction of apoptosis in human HepG2 cells assessed as down regulation of Bcl-xl expression measured after 48 hrs by Western blot analysis; assay type: functional, cell-based; summary of the method: as §5
# HepG2 [21] = assay: Induction of apoptosis in human HepG2 cells assessed as late apoptotic cells at 5 uM after 48 hrs by Annexin-V FITC/propidium iodide staining based flow cytometric analysis (reference value: 1.11%)
# HepG2 [22] = assay: Induction of apoptosis in human HepG2 cells assessed as necrotic cells at 5 uM after 48 hrs by Annexin-V FITC/propidium iodide staining based flow cytometric analysis (reference value: 0.14%)
# HepG2 [23] = assay: Induction of apoptosis in human HepG2 cells assessed as early apoptotic cells at 10 uM after 48 hrs by Annexin-V FITC/propidium iodide staining based fluorescence microscopic analysis (reference value: 1.68%); assay type: functional
# HepG2 [24] = assay: Induction of apoptosis in human HepG2 cells assessed as early apoptotic cells at 5 uM after 48 hrs by Annexin-V FITC/propidium iodide staining based flow cytometric analysis (reference value: 1.68%)
# HepG2 [25] = assay: Induction of apoptosis in human HepG2 cells assessed as chromatin condensation at 5 to 20 uM after 48 hrs by Hoechst 33342 staining based fluorescence microscopic analysis; assay type: functional, cell-based; conditions: dose 5-20 µM; summary of the method: as §4
compound,measurement,setting,value
CCN(CC)CCOc1ccc2nc(SCc3ccccc3)n(Cc3ccco3)c(=O)c2c1,CC50 at 72 h,[1],> 10 µM
same,IC50,HepG2 [2],17.3 µM
same,IC50,Hepatitis B virus [3],0.63 µM
same,inhibition at 0.8 µM,Hepatitis B virus [4],67.5%
same,selectivity ratio,[5],> 15.9
same,inhibition at 0.8 µM,Hepatitis B virus [6],58.9%
same,inhibition (INH),Hepatitis B virus [7],13.64%
COc1ccccc1CSc1nc2ccc(OCCN(C)C)cc2c(=O)n1Cc1ccccc1,CC50 at 72 h,[1],> 10 µM
same,IC50,HepG2 [2],> 20 µM
same,inhibition at 0.8 µM,Hepatitis B virus [4],11.8%
CN(C)CCOc1ccc2nc(SCc3ccccc3)n(Cc3ccco3)c(=O)c2c1,CC50 at 72 h,[1],> 10 µM
same,IC50,HepG2 [2],17.5 µM
same,inhibition at 0.8 µM,Hepatitis B virus [4],21.7%
COc1ccccc1CSc1nc2ccc(OCCN(C)C)cc2c(=O)n1Cc1ccco1,CC50 at 72 h,[1],> 10 µM
same,IC50,HepG2 [2],> 100 µM
same,IC50,Hepatitis B virus [3],0.72 µM
same,inhibition at 0.8 µM,Hepatitis B virus [4],67.1%
same,selectivity ratio,[5],> 13.9
CCN(CC)CCOc1ccc2nc(SCc3cc(C(C)=O)ccc3OC)n(Cc3ccccc3)c(=O)c2c1,CC50 at 72 h,[1],> 10 µM
same,IC50,HepG2 [2],> 20 µM
same,inhibition at 0.8 µM,Hepatitis B virus [4],4.93%
CCN(CC)CCOc1ccc2nc(SCc3ccccc3OC)n(Cc3ccccc3)c(=O)c2c1,CC50 at 72 h,[1],> 10 µM
same,IC50,HepG2 [2],> 20 µM
same,inhibition at 0.8 µM,Hepatitis B virus [4],9.8%
COc1ccccc1CSc1nc2ccc(OCCCN(C)C)cc2c(=O)n1Cc1ccco1,CC50 at 72 h,[1],8.38 µM
same,IC50,HepG2 [2],6.76 µM
same,inhibition at 0.8 µM,Hepatitis B virus [4],34.4%
COc1ccc(C(C)=O)cc1CSc1nc2ccc(OCCN(C)C)cc2c(=O)n1Cc1ccco1,CC50 at 72 h,[1],> 10 µM
same,IC50,HepG2 [2],11.3 µM
same,inhibition at 0.8 µM,Hepatitis B virus [4],20.7%
CN(C)CCCOc1ccc2nc(SCc3ccccc3)n(Cc3ccccc3)c(=O)c2c1,CC50 at 72 h,[1],> 10 µM
same,IC50,HepG2 [2],> 20 µM
same,inhibition at 0.8 µM,Hepatitis B virus [4],42.8%
CN(C)CCCOc1ccc2nc(SCc3ccccc3)n(Cc3ccco3)c(=O)c2c1,Activity,HepG2 [8],5.12%
same,viability at 20 µM,HepG2 [9],22.9%
same,Activity,HepG2 [10],31.67%
same,Activity,HepG2 [11],Active
same,CC50 at 72 h,[1],> 10 µM
same,IC50,HepG2 [2],5.44 µM
same,Activity,HepG2 [12],Dose-dependent effect
same,viability at 10 µM,HepG2 [13],57.5%
same,Activity,HepG2 [14],40.31%
same,viability at 5 µM,HepG2 [15],81.5%
same,IC50,Huh-7,6.42 µM
same,IC50,Hepatitis B virus [3],0.58 µM
same,Activity,HepG2 [16],Dose-dependent effect
same,inhibition at 0.8 µM,Hepatitis B virus [4],67.3%
same,Activity,HepG2 [17],4.5%
same,selectivity ratio,[5],> 17.2
same,IC50,SK-HEP1,6.75 µM
same,Activity,HepG2 [18],14.15%
same,Activity,HepG2 [19],Dose-dependent effect
same,Activity,HepG2 [20],Dose-dependent effect
same,Activity,HepG2 [21],4.88%
same,inhibition at 0.8 µM,Hepatitis B virus [6],64%
same,Activity,HepG2 [22],0.49%
same,Activity,HepG2 [23],23.83%
same,inhibition (INH),Hepatitis B virus [7],4.55%
same,Activity,HepG2 [24],13.07%
same,Activity,HepG2 [25],Active
CCN(CC)CCOc1ccc2nc(SCc3cc(C(C)=O)ccc3OC)n(Cc3ccco3)c(=O)c2c1,CC50 at 72 h,[1],> 10 µM
same,IC50,HepG2 [2],17 µM
same,inhibition at 0.8 µM,Hepatitis B virus [4],45.2%
CNC(=O)c1cc(Oc2ccc(NC(=O)Nc3ccc(Cl)c(C(F)(F)F)c3)cc2)ccn1 [SORAFENIB],IC50,HepG2 [2],7.67 µM
same,IC50,Huh-7,7.92 µM
same,IC50,SK-HEP1,9.64 µM
